Source: PubChem (Sanford-Burnham Center for Chemical Genomics)
PPC-1+TRAIL kill – compounds killing PPC-1 cancer cells with TRAIL present (potentiator screen, no TRAIL-free arm). cell killing (% activity), % at 4 µM or 5 µM. AID 1443. 220,000 compounds, 0.41% hits. PPC-1 cells + TRAIL, ATPLite viability luminescence;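 active = cell killing above 50% in the first pass at 4 µM, then a duplicate retest at 5 µM averaging 50% or more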;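 also: plate controls were cells with TRAIL plus DMSO for no effect and medium-only wells lacking cells for full effect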
FLuc stim CS – affects firefly luciferase, flagging false hits in luciferase stimulation screens | P08659 | ATPlite luciferase biochemical, luminescence, 10 min; 0 = ATP-free wells, 1 = DMSO control | activation factor at 10 µM | 200,000 tested, under 10 active;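 active = luciferase activation factor, scaled between plate controls, of at least 2 with compound at 10 µM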
Target sequence (P08659 whole entry, looked up): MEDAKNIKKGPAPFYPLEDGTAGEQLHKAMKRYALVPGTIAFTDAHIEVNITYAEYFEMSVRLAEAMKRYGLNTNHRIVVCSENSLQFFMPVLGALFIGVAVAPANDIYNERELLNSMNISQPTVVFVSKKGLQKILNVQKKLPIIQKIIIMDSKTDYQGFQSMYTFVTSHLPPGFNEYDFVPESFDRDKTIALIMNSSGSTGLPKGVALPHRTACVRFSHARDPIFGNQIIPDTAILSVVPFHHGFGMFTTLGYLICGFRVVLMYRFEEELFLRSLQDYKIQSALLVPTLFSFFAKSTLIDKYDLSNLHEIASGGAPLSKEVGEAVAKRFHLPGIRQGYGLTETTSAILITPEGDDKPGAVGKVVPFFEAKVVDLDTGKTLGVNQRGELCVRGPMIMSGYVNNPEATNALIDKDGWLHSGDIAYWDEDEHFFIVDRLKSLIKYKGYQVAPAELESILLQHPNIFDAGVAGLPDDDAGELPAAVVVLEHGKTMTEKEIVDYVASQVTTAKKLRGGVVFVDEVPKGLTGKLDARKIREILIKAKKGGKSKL
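Material: luciferase plus luciferin reagent, cell-free. Medium: PBS buffer for ATP. Also added: ATP substrate, dispensed from a 10.24 µM working solution in PBS. Doses: test compounds dosed from 2 mM stocks in 100% DMSO. Incubation: 10 min post-reagent at room temperature. Technique: light output (luminescence). Read-out basis: luminescence gain marking luciferase activators.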
TRAIL sens C8 – caspase-8 TRAIL sensitization; NB7+C8 cells + TRAIL, ATPlite viability luminescence; inhibition (viability loss, TRAIL sensitization), % at 10 µM; 360,000 compounds, 1% hits; AID 624354;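 active = compounds causing at least 50% loss of cell viability in the single-dose screen, relative to plate controls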
FLuc inh counter – inhibits firefly luciferase, flagging false hits in luciferase inhibition screens | ATPLite firefly luciferase biochemical luminescence, 10 min | inhibition, % at 10 µM | 200,000 compounds, 1.5% hits | AID 1006;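 active = inhibition above about 50% when tested at 10 µM, limit read from the data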
* hit, by the source's call; nt = no result given. The list is not random: actives were taken first. Their share in the collection is about 1.6%.

SMILES	PPC-1+TRAIL kill	FLuc stim CS	TRAIL sens C8	FLuc inh counter
COc1ccc(CCN2CC(C(=O)N(C)Cc3cccnc3)CC2=O)cc1OC (configuration not stated)	nt	nt	-3	nt
CCC(C)c1ccc(NC(=O)Nc2cccnc2)cc1 (configuration not stated)	nt	nt	49*	nt
Cc1cc(-c2ccc(F)cc2)n2ncc(-c3ccccc3)c2n1	nt	nt	64*	nt
c1c2c(cc3sc(N4CCOCC4)nc13)OCO2	38	0.4	21	56*
Cc1ccc2c(c1)c1ccc3c(c1n2C)C(=O)C=CC3=O	20	nt	58*	nt
Cc1ccc(CNC(=O)C2CC3Cn4c(nc5cc6ccccc6cc54)C3N2C)o1 (configuration not stated)	20	nt	-2	nt
C[C@@H]1CN([C@@H](C)CO)C(=O)CCCn2nncc2CO[C@H]1CN(C)C(=O)Nc1ccccc1F	nt	nt	-9	nt
CCOc1ccc(OCCSc2nc3ccccc3[nH]2)cc1	24	1	2	-2
COc1ccc(/C=N/NC(=O)c2cccc3ccccc23)c(OC)c1OC	nt	nt	8	nt
O=C1C(Sc2ccccc2)=C[C@@]2(O)CC[C@@H](O)[C@]1(Sc1ccccc1)[C@H]2O	nt	nt	-22	nt
COC(C[C@H]1O[C@H]1[C@H](O)[C@H](C)OCc1ccccc1)OC	24	nt	-4	nt
CCOC(=O)CN1N=C(/C=C/c2ccc(C)cc2)CCC1=O	10	1	-2	1
Cc1nc(SCCC(=O)O)c2cc(-c3ccccc3)sc2n1	nt	nt	63*	nt
Nc1cccc2c1C(=O)N(C(=O)/C=C/c1ccc(F)cc1)C2=O	10	0.5	12	52*
Cc1nc(N2CCOCC2)c2cc(-c3ccccc3)sc2n1	7	0.9	7	9
Cc1cccc(C)c1NC(=O)CN(C)C(=O)CN1C(=O)NC(C)(C)C1=O	nt	nt	-10	nt
O=C1C=CC(=O)c2c(O)c(N3CCN(CCOCCO)CC3)c(Br)c(O)c21	nt	nt	90*	nt
CCOc1ccc(CCNC(=O)Cn2nc(C)c3c(C)n(-c4ccccc4)nc3c2=O)cc1OCC	nt	nt	8	nt
O=C(COc1ccccc1Cl)NC1CC1	nt	nt	-2	nt
O=C(O)c1cccc(N/N=C/c2cn(-c3ccccc3)nc2-c2cccs2)c1	4	0.5	21	54*
O=C(COc1ccc(Cl)cc1Cl)Nc1cccnc1	16	0.4	32	58*
CCCNC(=O)CC(NS(=O)(=O)c1ccc(OC)cc1)c1ccco1 (configuration not stated)	17	1	2	-1
CC(C)c1ccc(Nc2ncccc2C(=O)O)cc1	38	0.3	21	67*
COc1ccccc1-c1cccc([C@@H]2C[C@H]3[C@H](CON3C)CN2C(=O)CCc2ccccc2)c1	nt	nt	6	nt
COc1ccc(NC(=O)CSc2nc3[nH]ncc3c(=O)n2-c2ccccc2OC)cc1OC	71*	1	-16	-1
SMILES	PPC-1+TRAIL kill	FLuc stim CS	TRAIL sens C8	FLuc inh counter
CCOc1cccc(C(=O)Nc2ccc3c(c2)OCCO3)c1	nt	nt	59*	nt
C/C(=N\OC(=O)c1ccc(F)cc1)c1ccc(F)c(F)c1	11	nt	-1	nt
C[C@H]1CN=C(N(C)C)N1CC1CCC(C(C)(C)C)CC1 (some centres not stated)	nt	nt	9	nt
COc1cccc(/C=C2\CCc3ccccc3C2=O)c1	-6	nt	82*	nt
S=c1[nH]nc(-c2ccc3ccccc3n2)n1-c1cc(Cl)cc(Cl)c1	17	0.3	-12	70*
Nc1ccc2oc(-c3cc(Br)ccc3Cl)nc2c1	15	1	2	2
Cc1nc(NC(=S)NC(=O)c2ccccc2)sc1C	19	nt	63*	nt
COc1ccc(-n2cc(C(=O)c3ccccc3O)cn2)cc1	16	0.3	50*	66*
NC(=O)c1ccsc1NC(=O)c1cccs1	nt	nt	14	nt
O=C(COC(=O)c1cccc(S(=O)(=O)NCc2ccccc2)c1)c1ccc2c(c1)OCCO2	30	0.5	0	54*
CC(C)c1onc(C(=O)N2CCN(c3ccccc3)CC2)c1[N+](=O)[O-]	12	nt	10	nt
CC(C)(C)OC(=O)NCc1ccc(NC(=O)c2nc[nH]c2C(=O)NCCCNC(=O)c2[nH]cnc2C(=O)Nc2ccc(CNC(=O)OC(C)(C)C)cc2)cc1	nt	nt	83*	nt
O=C(Oc1c(CN2CCOCC2)cc(Cl)c2cccnc12)c1ccccc1Cl	10	1	54*	-4
N/C(=N\OC(=O)c1ccc2c(c1)OCO2)c1cccc([N+](=O)[O-])c1	10	0	4	96*
Cn1c(C(=O)NCc2ccccn2)cc2c(=O)n3ccccc3nc21	32	0.5	20	51*
CC(Sc1ccccc1)C(=O)N/N=C/c1ccccc1 (configuration not stated)	nt	nt	-13	nt
CC[C@H](C)[C@H]1O[C@]2(CC[C@@H]1C)C[C@@H]1C[C@@H](CC=C(C)[C@@H](O[C@H]3C[C@H](OC)[C@@H](O[C@H]4C[C@H](OC)[C@@H](O)[C@H](C)O4)[C@H](C)O3)[C@@H](C)C=CC=C3CO[C@@H]4[C@H](O)C(C)=C[C@@H](C(=O)O1)[C@]34O)O2	nt	nt	71*	nt
COc1ccc(/C=N/Nc2cc(C)nc3ccc(Br)cc23)cc1	nt	nt	49*	nt
O=C1C(Br)=C(c2ccccc2)C(c2ccccc2)=C1c1ccccc1	nt	nt	82*	nt
